This is an account of results in article PMC3776988 (British Journal of Cancer, 2013).

Starred links: 1 amine or outer side, 2 acyl side, 3 side chain; linkers in the order of their positions; H or OH if unused. Positions of bridges follow the written chain, without caps; N, C: chain ends. Non-standard residues stand in square brackets, D forms with d. Residues, ends and D or L forms follow the SMILES beside them. *: point of attachment. X1 = CC[C@H](C)[C@@H](N[*:1])[C@@H](O)CC(=O)O[C@H](C(=O)[C@H](C)C(=O)[*:2])C(C)C; NMeY = CN[C@@H](Cc1ccc(O)cc1)C(=O)O; dNMeL = CN[C@H](CC(C)C)C(=O)O; Pyruvoyl = CC(=O)C(=O)*

The subject of data set [1] is patients with advanced malignant melanoma. Description: Phase II stage toxicity. Particulars: single-agent plitidepsin 3.2 mg m^−2. Type of data set: in vivo, human. In short, it runs like this:
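Previously untreated adults with advanced melanoma (ECOG PS ⩽2) were randomised without stratification to plitidepsin 3.2 mg m−2 as a 1-h i.v. infusion on days 1, 8 and 15 q4wk. Day-1 dosing could be delayed up to 2 weeks, and day-8/15 doses were skipped if retreatment criteria were unmet. Up to two dose reductions were allowed. Patients receiving ⩾1 infusion were evaluable; AEs were graded by NCI-CTCAE v.3.0.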

The next data set deals with patients. Conditions: plitidepsin 1-h weekly schedule; ref Izquierdo et al, 2008; cited from earlier work.
For data set [2], the system named is patients with metastatic/advanced melanoma. Conditions: cited from earlier work.

As for `CC[C@H](C)[C@H]1NC(=O)[C@@H](NC(=O)[C@@H](CC(C)C)N(C)C(=O)[C@@H]2CCCN2C(=O)C(C)=O)[C@@H](C)OC(=O)[C@H](Cc2ccc(OC)cc2)N(C)C(=O)[C@@H]2CCCN2C(=O)[C@H](CC(C)C)NC(=O)[C@@H](C)C(=O)[C@H](C(C)C)OC(=O)C[C@@H]1O` [Plitidepsin, plitidepsin] (Pyruvoyl-P[dNMeL]T[X1]LP[NMeY](Me); ester 3-C), in data set [1], the Febrile neutropenia entry is given as “no cases”; the “Grade 3 ALT increases, % of patients” value stood at 10%; the “Omissions because of treatment-related transaminase increases” value worked out at 25%; the “Patients who skipped at least one plitidepsin infusion” value was found to be 47%. For the same compound, the “Single-agent RD” value in the data set on patients is 3.2 mg m^−2.
As for `CN(C)/N=N/c1[nH]cnc1C(N)=O` [DTIC, Dacarbazine], the “Responses to single-agent DTIC, % of patients” value in data set [2] (generally short lived, ref Falkson et al, 1998, Chapman et al, 1999, Chiarion Sileni et al, 2001, Avril et al, 2004, Bedikian et al, 2006, Schadendorf et al, 2006, Patel et al, 2011) is 6–15%. Besides, the “Response rates reported for single-agent DTIC” value in data set [2] (reported range) is listed as 5–15%.
